Measured values taken from ChEMBL document CHEMBL1124721, “Antioxidant-based inhibitors of leukotriene biosynthesis. The discovery of 6-[1-[2-(hydroxymethyl)phenyl]-1-propen-3-yl]-2,3-dihydro-5- benzofuranol, a potent topical antiinflammatory agent” (J Med Chem, 1990).
pIC50: −log10 of the molar value.

Columns and labels:
[1] = Partition coefficient (logP); type: physicochemical; details: octanol/water
Summary of the method: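 Octanol/water log P was estimated by calculation with commercial software, not measured experimentally.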

[2] = system: Mus musculus; test: Tested for ability to inhibit the topical inflammatory response in the topical mouse ear(TME) model; type: functional
Summary of the method: (§1)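 Mice received 25 μL on the inner surface of one ear, with five mice per group. Compound was applied in acetone/pyridine/water 97:2:1 together with 200 μg/mL PMA as irritant. Controls received vehicle alone or vehicle with PMA. Solvent was evaporated at room temperature. After 4 h, 6-mm ear punches were weighed wet to measure edema. ED50 came from four-point titrations.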

[3] = species on record: Homo sapiens; test: Inhibitory activity against production of leukotriene B4 in isolated human polymorphonuclear leukocytes; type: functional
Summary of the method: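 Leukotriene biosynthesis in human polymorphonuclear leukocytes was started with calcium ionophore A23187, and LTB₄ was quantified by radioimmunoassay. Inhibition curves came from five-point titrations fitted with a four-parameter algorithm to give IC50. Compounds were generally tested at least in duplicate, with the IC50 reported as the mean of all determinations.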

[4] = system: Mus musculus; test: Tested for its ability to inhibit the topical inflammatory response in the topical mouse ear(TME) model; type: functional; summary of the method: as §1

| SMILES | logP [1] | ED50 [2] [uM site-1] | pIC50 [3] | ED50 [4] [uM site-1] |
| --- | --- | --- | --- | --- |
| OCc1ccccc1NCc1c(O)ccc2c1CCCO2 | 2.4 | 0.6 | 4.77 |  |
| OCc1ccccc1SCc1cc2c(cc1O)CCCO2 | 3.6 |  | 5.85 |  |
| CC(=O)c1ccc(SCc2cc3c(cc2O)CCCO3)cc1 | 4.2 |  | 6.36 |  |
| O=Cc1ccccc1/C=C/Cc1cc2c(cc1O)CCO2 | 3.9 |  | 7.15 |  |
| COc1ccc(O)c(C/C=C/c2ccccc2)c1 | 4.4 | 1.08 | 6.60 |  |
| OCc1ccccc1CCCc1cc2c(cc1O)CCO2 | 4 |  | 6.72 |  |
| COc1ccc(O)c(CNc2ccc(F)cc2F)c1 | 3.5 |  | 5.89 |  |
| Oc1cc2c(cc1CNc1ccccc1)OCC2 | 2.9 |  | 6.31 |  |
| Oc1cc2ccoc2cc1CNc1ccccc1 | 3.3 | 0.97 | 4.96 |  |
| CC(=O)c1ccc(/C=C/Cc2cc3c(cc2O)CCO3)cc1 | 4 | 0.54 | 7.22 |  |
| COc1ccc(O)c(CSc2ccccc2)c1 | 3.9 |  | 6.23 |  |
| N#Cc1ccc(NCc2cc3c(cc2O)CCCO3)cc1 | 3.6 | 1.61 | 5.80 |  |
| COc1ccc(O)c(CNc2ccccc2)c1 | 2.8 |  | 5.33 | 0.61 |
| N#Cc1cc(NCc2cc3c(cc2O)CCO3)cs1 | 2.8 |  | 6.36 |  |
| OCc1ccccc1/C=C/Cc1cc2c(cc1O)CCO2 | 3.5 | 0.74 | 6.89 |  |
| Oc1ccc2c(c1CNc1ccc(F)cc1F)CCCO2 | 4.2 |  | 5.85 |  |

| SMILES | logP [1] | ED50 [2] [uM site-1] | pIC50 [3] | ED50 [4] [uM site-1] |
| --- | --- | --- | --- | --- |
| CC(=O)c1ccc(NCc2cc3c(cc2O)CCO3)cc1 | 2.9 | 0.35 | 5.92 |  |
| OCc1ccccc1NCc1cc2c(cc1O)CCO2 | 1.9 |  | 4.96 |  |
| Oc1cc2c(cc1CNc1ccc(F)cc1F)OCC2 | 3.6 |  | 6.18 |  |
| CCOC(=O)c1ccc(NCc2cc3c(cc2O)CCCO3)cc1 | 4.6 |  | 6.22 |  |
| CC(=O)c1ccc(NCc2cc3c(cc2O)CCCO3)cc1 | 3.5 | 0.35 | 5.39 |  |
| Oc1cc2c(cc1CNc1ccc(F)cc1F)OCCC2 | 4.2 |  | 5.89 |  |
| COc1ccc(O)c(COc2ccccc2)c1 | 3.3 |  | 5.85 |  |
| COc1ccc(O)c(CNc2ccc(C#N)s2)c1 | 2.7 |  | 5.59 |  |
| COc1ccc(O)c(CCc2ccccc2)c1 | 4.3 |  | 6.92 |  |
| N#Cc1ccc(NCc2cc3c(cc2O)CCO3)s1 | 2.8 |  | 6.00 |  |
| OCc1ccccc1NCc1cc2c(cc1O)CCCO2 | 2.4 | 0.49 | 4.68 |  |
| CC(=O)c1ccc(NCc2c(O)ccc3c2CCCO3)cc1 | 3.5 |  | 4.96 |  |
| COc1ccc(O)c(CSc2ccccc2CO)c1 | 2.9 | 0.87 | 5.06 |  |
| OCc1ccccc1NCc1cc2occc2cc1O | 2.2 | 0.44 | 4.38 |  |
| Oc1cc2c(cc1CNc1ccccc1)OCCC2 | 3.5 | 0.67 | 5.77 |  |
| COc1ccc2c(c1)c(CC(=O)O)c(C)n2C(=O)c1ccc(Cl)cc1 [INDOMETHACIN] |  | 0.64 |  |  |
